Measured values: ChEMBL document CHEMBL3877249, “Novel 2-aryl-4-(4'-hydroxyphenyl)-5H-indeno[1,2-b]pyridines as potent DNA non-intercalative topoisomerase catalytic inhibitors” (Eur J Med Chem, 2017)
Structures can show the parent of a compound that is named as a salt.

Columns and labels:
[1] = target: T1, DNA topoisomerase 1 (Homo sapiens) (UniProt P11387); experiment: Inhibition of human DNA topoisomerase-1 at 100 uM using supercoiled pBR322 DNA as substrate after 30 mins by ethidium bromide staining based agarose gel electrophoresis relative to control
T1 sequence (whole entry): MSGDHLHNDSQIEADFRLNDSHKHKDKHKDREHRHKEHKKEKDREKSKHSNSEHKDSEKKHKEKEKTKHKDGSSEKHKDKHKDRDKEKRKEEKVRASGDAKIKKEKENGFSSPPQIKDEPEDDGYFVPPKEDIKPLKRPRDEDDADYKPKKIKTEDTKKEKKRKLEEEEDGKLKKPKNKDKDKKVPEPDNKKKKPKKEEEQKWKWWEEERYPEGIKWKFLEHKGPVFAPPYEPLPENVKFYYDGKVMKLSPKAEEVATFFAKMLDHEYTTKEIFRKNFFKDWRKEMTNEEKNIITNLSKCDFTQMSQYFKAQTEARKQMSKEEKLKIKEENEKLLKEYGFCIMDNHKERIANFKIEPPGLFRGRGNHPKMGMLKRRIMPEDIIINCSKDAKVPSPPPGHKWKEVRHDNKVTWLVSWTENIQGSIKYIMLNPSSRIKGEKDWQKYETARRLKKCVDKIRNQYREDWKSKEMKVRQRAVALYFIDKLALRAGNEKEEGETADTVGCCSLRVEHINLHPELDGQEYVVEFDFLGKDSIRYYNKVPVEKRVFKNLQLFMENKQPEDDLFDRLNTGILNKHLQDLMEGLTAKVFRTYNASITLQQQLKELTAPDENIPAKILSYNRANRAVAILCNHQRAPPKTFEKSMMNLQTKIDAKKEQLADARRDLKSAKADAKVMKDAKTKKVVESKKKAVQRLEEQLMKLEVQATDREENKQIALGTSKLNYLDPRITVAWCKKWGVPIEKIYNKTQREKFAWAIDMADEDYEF
Outline: (§1)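 Recombinant human topo I, 1 unit (the amount that fully relaxes supercoiled pBR322), with 100 ng pBR322 DNA at 37 °C for 30 min in 10 mM Tris-HCl pH 7.9, 150 mM NaCl, 0.1% BSA. Compounds were screened at 100 µM, and those above 30% inhibition were retested at 20 µM. Products ran on 1% agarose at 15 V for 7 h in TAE with ethidium bromide staining. Mean ± S.D. from three experiments in triplicate.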

[2] = Antiproliferative activity against human HeLa cells after 72 hrs by CCK8 assay; type: functional, cell-based
Outline: (§2)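 Cells seeded at 2–4 × 10^4 per well, grown overnight in medium with 10% FBS at 37 °C and 5% CO2. After 4 h FBS starvation they were exposed to graded compound concentrations for 72 h. CCK-8 was added for a further 4 h and absorbance read at 450 nm. IC50 came from a four-parameter logistic fit.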

[3] = Antiproliferative activity against human HCT15 cells after 72 hrs by CCK8 assay; type: functional, cell-based; conditions: HCT-15, 72 h; outline: as §2
[4] = Antiproliferative activity against human T47D cells after 72 hrs by CCK8 assay; type: functional, cell-based; outline: as §2
[5] = target: DNA topoisomerase 2-alpha (Homo sapiens) (UniProt P11388); experiment: Inhibition of human DNA topoisomerase-2alpha at 100 uM using supercoiled pBR322 DNA as substrate after 30 mins by ethidium bromide staining based agarose gel electrophoresis relative to control
Outline: (§3)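 Human topo IIα, 1 unit set by full relaxation of pBR322, with 100 ng pBR322 for 30 min in 10 mM Tris-HCl pH 7.9, 50 mM NaCl, 5 mM MgCl2, 1 mM EDTA and BSA. Stop was with EDTA. Screening was at 100 µM, with retest at 20 µM if inhibition exceeded 30%. Gel was 1% agarose at 25 V for 4 h in TAE, stained with ethidium bromide. Mean ± S.D. from three experiments in triplicate.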

[6] = Antiproliferative activity against human DU145 cells after 72 hrs by CCK8 assay; type: functional, cell-based; conditions: DU-145, 72 h; outline: as §2
[7] = target: DNA topoisomerase 2-alpha (Homo sapiens) (UniProt P11388); experiment: Inhibition of human DNA topoisomerase-2alpha at 20 uM using supercoiled pBR322 DNA as substrate after 30 mins by ethidium bromide staining based agarose gel electrophoresis relative to control; outline: as §3
[8] = species: Homo sapiens; experiment: Inhibition of DNA topoisomerase catalytic activity in human T47D nuclear extract at 50 uM using supercoiled pBR322 DNA as substrate after 24 hrs by ethidium bromide staining based agarose gel electrophoresis relative to control
Outline: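 T47D cells at 5 × 10^5 per 60 mm dish were grown to 80% confluence, washed with FBS-free medium and treated 24 h. Nuclear extracts were prepared in HEPES/MgCl2/KCl/DTT/NP40 buffer, then extracted with NaCl buffer. The amount of extract that fully relaxes 100 ng pBR322 at 37 °C in 20 min was set as the unit. Products were run on agarose in TAE and stained with ethidium bromide (0.5 µg/mL).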

[9] = Antiproliferative activity against HFL1 cells after 72 hrs by CCK8 assay; type: cell-based; conditions: Homo sapiens, HFL1, 72 h; outline: as §2
[10] = Antiproliferative activity against HEK293 cells after 72 hrs by CCK8 assay; type: cell-based; conditions: Homo sapiens, HEK293, 72 h; outline: as §2
[11] = target: T1, DNA topoisomerase 1 (Homo sapiens); experiment: Inhibition of human DNA topoisomerase-1 at 20 uM using supercoiled pBR322 DNA as substrate after 30 mins by ethidium bromide staining based agarose gel electrophoresis relative to control; outline: as §1
[12] = target: T1, DNA topoisomerase 1 (Homo sapiens); experiment: Poison activity at human DNA topoisomerase-1 assessed as DNA intercalation by measuring DNA unwinding using pHOT1 DNA as substrate after 30 mins by ethidium bromide staining based agarose gel electrophoresis

DNA topoisomerase 2-alpha (Homo sapiens), sequence (P11388 whole entry): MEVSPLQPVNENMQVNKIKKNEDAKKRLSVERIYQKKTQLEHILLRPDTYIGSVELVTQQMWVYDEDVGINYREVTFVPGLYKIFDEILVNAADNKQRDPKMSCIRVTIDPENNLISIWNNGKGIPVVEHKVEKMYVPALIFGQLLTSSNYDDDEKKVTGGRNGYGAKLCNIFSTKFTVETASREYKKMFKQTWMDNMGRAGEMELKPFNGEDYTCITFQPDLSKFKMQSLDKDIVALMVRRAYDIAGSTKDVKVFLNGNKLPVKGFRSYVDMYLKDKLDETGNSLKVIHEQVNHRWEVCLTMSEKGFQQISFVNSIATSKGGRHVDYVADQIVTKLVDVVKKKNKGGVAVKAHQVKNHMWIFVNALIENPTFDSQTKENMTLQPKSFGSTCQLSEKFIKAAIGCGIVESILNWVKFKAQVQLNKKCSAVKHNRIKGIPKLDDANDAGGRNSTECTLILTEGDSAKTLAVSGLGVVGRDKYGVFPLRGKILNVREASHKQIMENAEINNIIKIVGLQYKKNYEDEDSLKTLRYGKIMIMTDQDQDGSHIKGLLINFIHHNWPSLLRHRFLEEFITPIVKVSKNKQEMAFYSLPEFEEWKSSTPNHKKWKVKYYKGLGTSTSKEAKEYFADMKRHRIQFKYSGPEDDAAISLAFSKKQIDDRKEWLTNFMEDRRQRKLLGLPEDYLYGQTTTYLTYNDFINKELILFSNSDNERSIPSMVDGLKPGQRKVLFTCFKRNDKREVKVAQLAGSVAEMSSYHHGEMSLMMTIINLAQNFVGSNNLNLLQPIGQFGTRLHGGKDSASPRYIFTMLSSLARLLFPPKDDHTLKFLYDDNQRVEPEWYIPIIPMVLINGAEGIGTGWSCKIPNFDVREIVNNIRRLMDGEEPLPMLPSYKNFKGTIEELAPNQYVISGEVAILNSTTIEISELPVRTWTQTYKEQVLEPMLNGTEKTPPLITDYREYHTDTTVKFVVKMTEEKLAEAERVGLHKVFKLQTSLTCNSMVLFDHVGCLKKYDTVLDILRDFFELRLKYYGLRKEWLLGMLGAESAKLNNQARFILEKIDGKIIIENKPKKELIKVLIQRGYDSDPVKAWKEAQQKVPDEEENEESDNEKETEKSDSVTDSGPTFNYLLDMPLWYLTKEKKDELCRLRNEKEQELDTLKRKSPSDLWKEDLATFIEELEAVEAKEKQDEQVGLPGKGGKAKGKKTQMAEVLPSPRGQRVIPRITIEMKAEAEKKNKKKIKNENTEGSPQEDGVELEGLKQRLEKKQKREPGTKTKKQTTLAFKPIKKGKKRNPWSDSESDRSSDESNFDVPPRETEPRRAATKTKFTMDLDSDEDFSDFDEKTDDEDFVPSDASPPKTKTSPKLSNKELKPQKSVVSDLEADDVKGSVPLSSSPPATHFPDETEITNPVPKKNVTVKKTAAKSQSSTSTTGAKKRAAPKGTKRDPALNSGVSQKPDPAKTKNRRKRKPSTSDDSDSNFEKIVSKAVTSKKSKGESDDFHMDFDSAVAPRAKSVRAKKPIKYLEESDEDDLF

Row | SMILES | inhibition [1] [%] | IC50 [2] [µM] | IC50 [3] [µM] | IC50 [4] [µM] | inhibition [5] [%] | IC50 [6] [µM] | inhibition [7] [%] | inhibition [8] [%] | IC50 [9] [µM] | IC50 [10] [µM] | inhibition [11] [%] | Activity [12]
1 | Oc1ccc(-c2cc(-c3cccnc3)nc3c2Cc2ccccc2-3)cc1 | 0 | > 50 | > 50 | > 50 | 4 | > 50 | – | – | – | – | – | –
2 | Oc1cccc(-c2cc(-c3cccnc3)nc3c2Cc2ccccc2-3)c1 | 1.5 | 5.19 | 1.87 | 1.17 | 18.5 | 2.8 | – | – | – | – | – | –
3 | Oc1ccc(-c2cc(-c3ccoc3)nc3c2Cc2ccccc2-3)cc1 | 1.4 | 5.21 | 1.83 | 2.6 | 61.4 | 6.01 | 28 | – | – | – | – | –
4 | Oc1ccccc1-c1cc(-c2ccncc2)nc2c1Cc1ccccc1-2 | 0 | 5.78 | 2.18 | 2.44 | 75.2 | 4.7 | 0.9 | – | – | – | – | –
5 | Oc1ccccc1-c1cc(-c2cccnc2)nc2c1Cc1ccccc1-2 | 0 | 7.8 | 3.52 | 5.15 | 65.5 | 7.46 | 10.5 | – | – | – | – | –
6 | COc1cc([C@@H]2c3cc4c(cc3[C@@H](O[C@@H]3O[C@@H]5CO[C@@H](C)O[C@H]5[C@H](O)[C@H]3O)[C@H]3COC(=O)[C@H]23)OCO4)cc(OC)c1O [ETOPOSIDE] | – | 0.18 to 1.4 | 1.1 to 2.82 | – | – | 0.02 to 13.1 | – | 61.1 | 87.6 | 1.74 | – | –
7 | Oc1cccc(-c2cc(-c3ccco3)nc3c2Cc2ccccc2-3)c1 | 28.9 | 6.27 | 1.58 | 1.07 | 77.5 | 3.75 | 36.9 | – | – | – | – | –
8 | c1ccc(-c2cc(-c3ccncc3)nc3c2Cc2ccccc2-3)cc1 | 0 | > 50 | 16.4 | > 50 | 2.3 | > 50 | – | – | – | – | – | –
9 | Oc1ccccc1-c1cc(-c2ccsc2)nc2c1Cc1ccccc1-2 | 12.8 | > 50 | > 50 | > 50 | 50.2 | > 50 | 4.9 | – | – | – | – | –
10 | c1ccc(-c2cc(-c3cccs3)nc3c2Cc2ccccc2-3)cc1 | 56 | > 50 | > 50 | – | 5.8 | > 50 | – | – | – | – | 0 | –
11 | Oc1cccc(-c2cc(-c3ccoc3)nc3c2Cc2ccccc2-3)c1 | 4.5 | 4.48 | 1.24 | 2.91 | 82.2 | 1.51 | 29.6 | – | – | – | – | –
12 | c1ccc(-c2cc(-c3ccccn3)nc3c2Cc2ccccc2-3)cc1 | 12.3 | – | – | – | 0 | – | – | – | – | – | – | –
13 | c1ccc(-c2cc(-c3ccco3)nc3c2Cc2ccccc2-3)cc1 | 18.7 | 16.6 | > 50 | – | 41.3 | 7.74 | 5.7 | – | – | – | – | –
14 | c1ccc(-c2cc(-c3ccsc3)nc3c2Cc2ccccc2-3)cc1 | 72.5 | > 50 | > 50 | – | 0.5 | > 50 | – | – | – | – | 0 | –
15 | Oc1cccc(-c2cc(-c3ccsc3)nc3c2Cc2ccccc2-3)c1 | 33.1 | 1.74 | 2.49 | 1.52 | 75.5 | 3.12 | 22 | – | – | – | 0 | –
16 | Oc1ccc(-c2cc(-c3ccccn3)nc3c2Cc2ccccc2-3)cc1 | 0 | > 50 | > 50 | > 50 | 14.8 | > 50 | – | – | – | – | – | –
17 | Oc1ccc(-c2cc(-c3ccncc3)nc3c2Cc2ccccc2-3)cc1 | 0 | > 50 | > 50 | > 50 | 1.14 | > 50 | – | – | – | – | – | –
18 | COc1cccc2c1C(=O)c1c(O)c3c(c(O)c1C2=O)C[C@@](O)(C(=O)CO)C[C@@H]3O[C@H]1C[C@H](N)[C@H](O)[C@H](C)O1 [DOXORUBICIN HYDROCHLORIDE] | – | 0.88 to 1.2 | 1.08 to 1.23 | 1.34 | – | 0.52 to 1 | – | – | 2.31 | 4.96 | – | –
19 | c1ccc(-c2cc(-c3ccoc3)nc3c2Cc2ccccc2-3)cc1 | 6.4 | 10.8 | 7.05 | 17.4 | 3.9 | 1.09 | – | – | – | – | – | –
20 | COc1cc(NS(C)(=O)=O)ccc1Nc1c2ccccc2nc2ccccc12 | – | – | – | – | – | – | – | – | – | – | – | Dose-dependent effect
21 | Oc1cccc(-c2cc(-c3ccncc3)nc3c2Cc2ccccc2-3)c1 | 1.3 | 2.41 | 1.94 | 1.05 | 49.5 | 4.36 | – | – | – | – | – | –
22 | Oc1ccccc1-c1cc(-c2ccco2)nc2c1Cc1ccccc1-2 | 62.4 | > 50 | > 50 | > 50 | 58.7 | > 50 | 20 | – | – | – | 27.1 | –
23 | Oc1ccccc1-c1cc(-c2ccoc2)nc2c1Cc1ccccc1-2 | 0.4 | > 50 | > 50 | > 50 | 1.8 | > 50 | – | – | – | – | – | –
24 | CC[C@@]1(O)C(=O)OCc2c1cc1n(c2=O)Cc2cc3ccccc3nc2-1 [CAMPTOTHECIN] | – | 0.4 to 7.32 | 0.31 to 18.9 | 13.7 | – | 0.11 to 2.09 | – | – | 1.06 | 0.83 | – | –
25 | Oc1cccc(-c2cc(-c3ccccn3)nc3c2Cc2ccccc2-3)c1 | 2.4 | > 50 | > 50 | > 50 | 3.5 | > 50 | – | – | – | – | – | –
26 | Oc1ccccc1-c1cc(-c2ccccn2)nc2c1Cc1ccccc1-2 | 0.5 | > 50 | > 50 | 29.6 | 15.2 | > 50 | – | – | – | – | – | –
27 | Oc1ccc(-c2cc(-c3ccsc3)nc3c2Cc2ccccc2-3)cc1 | 45.5 | 4.9 | 2.45 | 4.52 | 74.8 | 3.35 | 65.9 | – | – | – | 2.5 | –
